Assay [1] concerns the target T1, Gamma-aminobutyric acid receptor subunit alpha-1/beta-2/delta (Homo sapiens, UniProt O14764+P14867+P47870).
T1 sequence (P14867 whole entry): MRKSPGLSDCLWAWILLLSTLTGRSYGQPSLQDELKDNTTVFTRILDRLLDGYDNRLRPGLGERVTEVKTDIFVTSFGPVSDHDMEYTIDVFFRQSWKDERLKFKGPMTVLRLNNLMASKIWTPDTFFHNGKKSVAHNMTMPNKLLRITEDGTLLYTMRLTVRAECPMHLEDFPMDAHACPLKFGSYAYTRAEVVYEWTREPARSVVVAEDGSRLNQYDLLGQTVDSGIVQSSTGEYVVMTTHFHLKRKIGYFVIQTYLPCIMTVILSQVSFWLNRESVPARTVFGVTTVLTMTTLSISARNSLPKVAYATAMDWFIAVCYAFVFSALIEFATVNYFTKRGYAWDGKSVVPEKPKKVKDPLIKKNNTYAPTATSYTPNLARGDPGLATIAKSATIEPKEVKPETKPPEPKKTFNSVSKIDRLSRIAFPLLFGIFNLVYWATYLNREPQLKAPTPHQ
T1 sequence (P47870 whole entry): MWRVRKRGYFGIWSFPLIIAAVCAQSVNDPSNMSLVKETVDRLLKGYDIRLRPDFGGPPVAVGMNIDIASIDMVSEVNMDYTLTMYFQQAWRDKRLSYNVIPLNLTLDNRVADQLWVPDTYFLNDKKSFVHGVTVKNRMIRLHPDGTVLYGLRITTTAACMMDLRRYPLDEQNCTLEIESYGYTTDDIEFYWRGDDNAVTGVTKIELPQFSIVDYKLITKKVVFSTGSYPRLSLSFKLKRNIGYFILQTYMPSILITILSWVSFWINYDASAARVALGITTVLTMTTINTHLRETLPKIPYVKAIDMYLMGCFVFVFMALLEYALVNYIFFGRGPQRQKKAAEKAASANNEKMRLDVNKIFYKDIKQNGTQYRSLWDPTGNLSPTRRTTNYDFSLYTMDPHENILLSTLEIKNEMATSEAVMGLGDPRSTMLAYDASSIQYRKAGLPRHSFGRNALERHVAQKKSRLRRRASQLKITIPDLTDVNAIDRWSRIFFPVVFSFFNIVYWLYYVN
T1 sequence (O14764 whole entry): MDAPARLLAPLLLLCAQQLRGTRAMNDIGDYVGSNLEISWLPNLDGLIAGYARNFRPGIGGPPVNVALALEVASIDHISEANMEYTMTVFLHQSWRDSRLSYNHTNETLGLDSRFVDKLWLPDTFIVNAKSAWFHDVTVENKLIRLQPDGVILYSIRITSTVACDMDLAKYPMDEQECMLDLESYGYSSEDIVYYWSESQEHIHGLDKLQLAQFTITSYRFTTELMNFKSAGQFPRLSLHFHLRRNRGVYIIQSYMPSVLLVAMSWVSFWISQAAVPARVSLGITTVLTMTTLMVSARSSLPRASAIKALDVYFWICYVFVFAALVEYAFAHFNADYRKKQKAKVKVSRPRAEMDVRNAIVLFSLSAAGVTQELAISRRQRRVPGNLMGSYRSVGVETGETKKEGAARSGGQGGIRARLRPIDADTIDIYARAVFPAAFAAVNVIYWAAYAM
Briefly: Antagonist activity at recombinant human alpha1beta2delta GABAA receptor expressed in HEK293 Flp-In cells by FMP assay. In kind it is cell-based, Flp-In-293. A digest of the protocol: (§1)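 HEK293 Flp-In cells stably expressing human δ subunit, transiently transfected with human α and β subunits (1:1) to form αβδ receptors. Read-out is the FLIPR membrane potential dye ΔRFU, baseline to peak/plateau, with GABA EC80 as agonist. Four-parameter fit of concentration–inhibition curves gives IC50, from at least three independent experiments.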

For assay [2], the system named is GABAA receptor α4β2δ (human). Description: Antagonist activity at recombinant human alpha4beta2delta GABAA receptor expressed in HEK293 Flp-In cells by FMP assay.
Assay [3] addresses T1, Gamma-aminobutyric acid receptor subunit alpha-1/beta-2/delta. Description: Antagonist activity at human alpha1beta2delta GABAA receptor expressed in HEK293 Flp-In cells by FMP assay. In kind it is cell-based, Flp-In-293. A digest of the protocol:
as §1

The nature of assay [4]: Antagonist activity at human alpha6beta2delta GABAA receptor expressed in HEK293 Flp-In cells by FMP assay. In kind it is cell-based, Flp-In-293. Summed up:
as §1

The target in assay [5] is T2, Gamma-aminobutyric acid receptor subunit alpha-5/beta-2/gamma-2 (Homo sapiens, UniProt P18507+P31644+P47870).
T2 sequence (P47870 whole entry): T1 sequence (P47870 whole entry)
T2 sequence (P18507 whole entry): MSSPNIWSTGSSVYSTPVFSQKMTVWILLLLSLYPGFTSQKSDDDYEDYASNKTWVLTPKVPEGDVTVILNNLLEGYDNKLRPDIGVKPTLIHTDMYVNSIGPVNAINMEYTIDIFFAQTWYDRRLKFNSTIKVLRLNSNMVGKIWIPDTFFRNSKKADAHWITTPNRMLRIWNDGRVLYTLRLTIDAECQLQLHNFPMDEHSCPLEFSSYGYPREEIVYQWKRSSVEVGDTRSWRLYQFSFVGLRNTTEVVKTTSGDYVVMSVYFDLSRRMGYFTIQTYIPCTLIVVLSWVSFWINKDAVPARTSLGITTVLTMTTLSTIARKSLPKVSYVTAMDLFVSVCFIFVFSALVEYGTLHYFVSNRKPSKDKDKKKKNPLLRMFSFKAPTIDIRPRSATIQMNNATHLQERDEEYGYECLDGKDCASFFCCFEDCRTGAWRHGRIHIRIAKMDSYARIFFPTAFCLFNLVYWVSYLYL
T2 sequence (P31644 whole entry): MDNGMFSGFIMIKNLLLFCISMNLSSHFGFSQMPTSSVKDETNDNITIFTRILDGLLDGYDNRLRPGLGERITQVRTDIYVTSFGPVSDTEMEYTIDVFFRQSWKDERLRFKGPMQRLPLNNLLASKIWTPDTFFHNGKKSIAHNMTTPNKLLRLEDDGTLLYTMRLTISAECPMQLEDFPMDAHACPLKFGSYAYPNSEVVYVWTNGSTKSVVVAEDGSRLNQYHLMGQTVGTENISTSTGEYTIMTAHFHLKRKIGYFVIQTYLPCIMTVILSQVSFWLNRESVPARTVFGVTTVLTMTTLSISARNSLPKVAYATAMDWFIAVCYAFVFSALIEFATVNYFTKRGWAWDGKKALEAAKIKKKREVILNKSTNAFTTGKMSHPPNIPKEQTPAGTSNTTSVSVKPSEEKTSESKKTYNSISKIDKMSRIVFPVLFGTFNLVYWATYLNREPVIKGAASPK
Briefly: Antagonist activity at human alpha5beta2gamma2 GABAA receptor expressed in HEK293 cells by FMP assay. Type of assay: cell-based. Summed up: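 Human αβγ2 receptors in HEK293 cells: α1β2γ2 stably expressed, other αβγ2 subtypes transiently transfected into HEK293 Flp-In background cells (α:β:γ 1:1:2). FLIPR membrane potential assay with ΔRFU baseline to peak/plateau and GABA EC80 as agonist. IC50 from a four-parameter fit, at least three independent experiments.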

Setting [6] is: Homo sapiens, Flp-In-293, read-out: pIC50 (converted).

In the case of `O=C(Nc1cccc(C(=O)N2CCC3(CCNCC3)CC2)c1)c1cccs1`, the IC50 is 0.245 µM in assay [1] (read-out: pIC50 (converted)), 0.0676 µM in assay [2] (setting [6]) and 0.068 µM in assay [2] (flp-in-293).

As for `CC(=O)Nc1cccc(C(=O)N2CCC3(CCNCC3)CC2)c1`, the IC50 is 6.68 µM in assay [1], 6.76 µM in assay [1] (read-out: pIC50 (converted)), 0.363 µM in assay [2] (setting [6]) and 0.36 µM in assay [2] (flp-in-293).

Take `Cc1ccc(C(=O)N2CCC3(CCNCC3)CC2)cc1`: the IC50 in assay [3] was 13.2 µM; in assay [3] (read-out: pIC50 (converted)), 13.2 µM; in assay [4] (setting [6]) it was 8.71 µM; in assay [4] (flp-in-293) it was 8.87 µM; in assay [5], 1.5 µM; in assay [5] (read-out: pIC50 (converted)) it was 1.45 µM.

With `Cc1cccc(C(=O)N2CCC3(CCNCC3)CC2)c1`, the IC50 in assay [3] was 4.95 µM; in assay [3] (read-out: pIC50 (converted)), 4.9 µM; in assay [4] (setting [6]), 1.91 µM; in assay [4] (flp-in-293) it was 1.95 µM; in assay [5] it was 0.54 µM; in assay [5] (read-out: pIC50 (converted)) it was 0.537 µM.

(Values after ChEMBL document CHEMBL5096209, “Structure-Activity Studies of 3,9-Diazaspiro[5.5]undecane-Based γ-Aminobutyric Acid Type A Receptor Antagonists with Immunomodulatory Effect” (J Med Chem, 2021).)
